Measurements reported in ChEMBL document CHEMBL1145520, “RAS-RAF-MEK-dependent oxidative cell death involving voltage-dependent anion channels” (Nature, 2007).
Activity calls are given as the source filed them. No cut-off for these calls is given here.

Tests used:
HCT-116 = assay: Induction of cell death in human HCT116 cells; type: functional
HT-1080 [1] = assay: Induction of pro-caspase 3 cleavage in human HT1080 cells; type: functional, cell-based
Procedure, shortened: (§1)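 Cells either untreated, given staurosporine, or given erastin for 6–10 h, then lysed in HEPES pH 7.4 buffer with phosphatase and protease inhibitors. Lysates run on SDS-PAGE, blotted to PVDF, probed with antibodies detecting active caspase-3, with actin as loading control. Bands read on infrared imager.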

HT-1080 [2] = assay: Induction of cell death in human HT1080 cells in presence of MEK inhibitor 2 by trypan blue exclusion method; type: functional, cell-based
HeLa = assay: Induction of PARP1 cleavage in human HeLa cells; type: functional, cell-based
Procedure, shortened: (§2)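 Cells were left untreated or given staurosporine or erastin for 6 or 8 h. Lysates were analysed by western blot for full-length and cleaved PARP1, with actin as loading control.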

SVR = assay: Induction of cell death in human SVR cells; type: functional, cell-based
[3] = target: T1, Mitogen-activated protein kinase; ERK1/ERK2 (Homo sapiens) (UniProt P27361+P28482); assay: Effect on ERK1/2 phosphorylation in TERT expressing human BJ cells by Western blot; type: cell-based
T1 sequence (P27361 whole entry, looked up): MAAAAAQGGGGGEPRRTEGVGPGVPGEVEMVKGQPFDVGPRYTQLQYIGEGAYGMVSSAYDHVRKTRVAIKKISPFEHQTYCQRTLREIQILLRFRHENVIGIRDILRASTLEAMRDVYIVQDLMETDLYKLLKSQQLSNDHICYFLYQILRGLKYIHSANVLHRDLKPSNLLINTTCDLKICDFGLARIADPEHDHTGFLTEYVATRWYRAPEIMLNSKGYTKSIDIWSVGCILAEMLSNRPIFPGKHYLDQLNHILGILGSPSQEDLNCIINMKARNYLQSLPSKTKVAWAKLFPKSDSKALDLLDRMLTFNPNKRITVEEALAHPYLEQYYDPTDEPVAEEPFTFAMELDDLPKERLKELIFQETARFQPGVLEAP
T1 sequence (P28482 whole entry, looked up): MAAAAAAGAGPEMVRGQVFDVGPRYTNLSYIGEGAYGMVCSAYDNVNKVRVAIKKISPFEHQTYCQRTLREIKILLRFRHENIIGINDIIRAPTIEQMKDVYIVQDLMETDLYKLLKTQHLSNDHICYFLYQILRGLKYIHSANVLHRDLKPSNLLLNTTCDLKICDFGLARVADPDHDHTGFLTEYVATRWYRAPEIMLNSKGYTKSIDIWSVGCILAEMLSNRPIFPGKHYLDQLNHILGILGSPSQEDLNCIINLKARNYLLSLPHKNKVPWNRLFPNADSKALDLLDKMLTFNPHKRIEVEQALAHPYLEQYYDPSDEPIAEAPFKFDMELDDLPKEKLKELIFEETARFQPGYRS
Procedure, shortened: (§3)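 Washed cells were lysed in pH 7.4 HEPES buffer containing orthovanadate, NaF, pyrophosphate, β-glycerophosphate and protease inhibitors. Lysates were run on SDS-PAGE, transferred to PVDF and blocked 1 h at room temperature. Blots were probed with a multiplex phospho-signalling antibody cocktail and read by infrared fluorescence scanning.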

[4] = target: T1, Mitogen-activated protein kinase; ERK1/ERK2 (Homo sapiens); assay: Effect on ERK1/2 phosphorylation in human TC71 cells by Western blot; type: cell-based; procedure, shortened: as §3
HT-1080 [5] = assay: Suppression of induction of cell death in human HT1080 cells at […] by Alamar Blue assay in presence of butylated hydroxytoluene; type: functional, cell-based
HT-1080 [6] = assay: Induction of cell death in human HT1080 cells in presence of PD-98059 by trypan blue exclusion method; type: functional, cell-based
[7] = Induction of cell death in human Hs51.T cells; type: functional, cell-based
BJ [8] = assay: Induction of pro-caspase 3 cleavage in human BJ cells expressing TERT, LT, ST and RAS G12V mutant genes; type: functional, cell-based; procedure, shortened: as §1
BJ [9] = assay: Induction of mitochondrial structural integrity loss in human BJ cells expressing TERT, LT, ST and RAS G12V mutant genes cells at 37 uM after 10 hrs; type: functional, cell-based
Procedure, shortened: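 BJ-TERT/LT/ST/RASV12 cells exposed 10 h to erastin (37 µM per legend; 20 µg/ml in methods), then fixed in 2.5% glutaraldehyde in 0.1 M Sorenson's buffer pH 7.2 and post-fixed in 1% OsO4. Sections stained with uranyl acetate/lead citrate.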

BJ [10] = assay: Induction of cell death in human BJ cells expressing TERT, LT, ST and RAS G12V mutant genes at 13 uM; type: functional
BJ [11] = assay: Induction of cell death in TERT expressing human BJ cells; type: functional, cell-based
[12] = target: T1, Mitogen-activated protein kinase; ERK1/ERK2 (Homo sapiens); assay: Effect on ERK1/2 phosphorylation in human SW872 cells by Western blot; type: cell-based; procedure, shortened: as §3
HT-1080 [13] = assay: Induction of cell death in human HT1080 cells in presence of MEK 1/2 inhibitor by trypan blue exclusion method; type: functional, cell-based
BJ [14] = assay: Induction of cell death in human BJ cells expressing TERT, LT, ST and RAS G12V mutant genes in presence of U0126 by trypan blue exclusion method; type: functional, cell-based
Procedure, shortened: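 BJ-TERT/LT/ST/RASV12 cells were co-treated for 48 h with 1.5 µM erastin plus 20 µM U0126, 10 µM MEK inhibitor I or 50 µM MEK1/2 inhibitor. Viability was measured by automated Trypan blue exclusion of trypsinized cells resuspended in growth medium; n = 2 or 3.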

SK-N-MC = assay: Induction of cell death in human SK-N-MC cells; type: functional, cell-based
[15] = Induction of cell death in human EWS502 cells; type: functional, cell-based
SW982 = assay: Induction of cell death in human SW982 cells; type: functional
BJ [16] = assay: Prevention of induction of cell death in human BJ cells expressing TERT, LT, ST and RAS G12V mutant genes cells after 24 hrs in presence of alpha-tocopherol; type: functional, cell-based
Procedure, shortened: (§4)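 BJ-TERT/LT/ST/RASV12 cells treated 24 h with erastin across roughly 1–2.5 µM, together with DMSO or an antioxidant (α-tocopherol, BHT or β-carotene). Viability read afterwards.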

SK-ES1 = assay: Induction of cell death in human SK-ES-1 cells; type: functional, cell-based
[17] = Induction of cell death in human TC32 cells; type: functional, cell-based, TC-32
HT-1080 [18] = assay: Induction of PARP1 cleavage in human HT1080 cells; type: functional, cell-based; procedure, shortened: as §2
BJ [19] = assay: Effect on intracellular oxidative species in TERT expressing human BJ cells at 4.6 uM; type: functional, cell-based
Procedure, shortened: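 Cells seeded at 3 × 10^5 per 60 mm dish were grown overnight, then exposed to 4.6 erastin for 2–12 h; H2O2 for 5 min served as positive control. Cells were loaded with H2DCF-DA for 10 min, trypsinized, PBS-washed and stained with propidium iodide. Read-out was flow cytometry as percent of cells with DCF fluorescence in gate M1; n = 2.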

BJ [20] = assay: Induction of cytochrome c release in cytosolic fraction of human BJ cells expressing TERT, LT, ST and RAS G12V mutant genes at 20 ug/ml; type: functional, cell-based
Procedure, shortened: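 BJ-TERT/LT/ST/RASV12 cells seeded 3 × 10^6 per dish, incubated overnight at 37 °C, 5% CO2, then exposed to erastin 20 µg/ml for 6–26 h. Fractionated on ice by needle lysis: nuclei spun out at 400g, mitochondria pelleted at 10,500g. Cytochrome c detected by western blot in cytosolic and mitochondrial fractions.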

SK-LMS-1 = assay: Induction of cell death in human SKLMS1 cells; type: functional, cell-based
[21] = target: T1, Mitogen-activated protein kinase; ERK1/ERK2 (Homo sapiens); assay: Effect on ERK1/2 phosphorylation in human SKES1 cells by Western blot; type: cell-based; procedure, shortened: as §3
[22] = target: T1, Mitogen-activated protein kinase; ERK1/ERK2 (Homo sapiens); assay: Effect on ERK1/2 phosphorylation in human BJ cells expressing TERT, LT, ST and RAS G12V mutant genes cells by Western blot; type: cell-based; procedure, shortened: as §3
SW872 = assay: Induction of cell death in human SW872 cells; type: functional
BJ [23] = assay: Induction of cell death in human BJ cells expressing TERT, LT, ST and RAS G12V mutant genes cells in presence of MEK inhibitor 2 by trypan blue exclusion method; type: functional, cell-based
[24] = Induction of cell death in human A431NS cells; type: functional
[25] = target: T1, Mitogen-activated protein kinase; ERK1/ERK2 (Homo sapiens); assay: Effect on ERK1/2 phosphorylation in human TC32 cells by Western blot; type: cell-based; procedure, shortened: as §3
[26] = Induction of cell death in human MES-SA cells; type: functional, cell-based
HT-1080 [27] = assay: Suppression of induction of cell death in human HT1080 cells at […] by Alamar Blue assay in presence of in presence of alpha-tocopherol; type: functional, cell-based
HOS = assay: Induction of cell death in human HOS cells; type: functional, cell-based
BJ [28] = assay: Prevention of induction of cell death in human BJ cells expressing TERT, LT, ST and RAS G12V mutant genes cells after 24 hrs in presence of beta-carotene; type: functional, cell-based; procedure, shortened: as §4

Compound: CCOc1ccccc1-n1c(C(C)N2CCN(C(=O)COc3ccc(Cl)cc3)CC2)nc2ccccc2c1=O (configuration not stated) [ERASTIN]
- Activity (HCT-116): 0%
- Activity (HT-1080 [1]): inactive
- IC50 (HT-1080 [2]): 1.3 µM
- Activity (HeLa): inactive
- Activity (SVR): 20%
- EC50 (SVR; Mus musculus, SVR): 2.5 µM
- Activity [3]: 0.09 a.u.
- Activity [4]: 0.23 a.u.
- Activity (HT-1080 [5]): Active
- IC50 (HT-1080 [6]): 1 µM
- Activity [7]: 88%
- EC50 ([7]; Homo sapiens): 12 µM
- Activity (BJ [8]): inactive
- Activity (BJ [9]): Active
- Activity (BJ [10]): 100%
- Activity (BJ [11]): 22%
- EC50 (BJ [11]; Homo sapiens, BJ): 10 µM
- Activity [12]: 0.12 a.u.
- IC50 (HT-1080 [13]): 6 µM
- IC50 (BJ [14]): 31.2 µM
- Activity (SK-N-MC): 95%
- EC50 (SK-N-MC; Homo sapiens, SK-N-MC): 10 µM
- Activity [15]: 42%
- EC50 ([15]; Homo sapiens, EWS502): 10 µM
- Activity (SW982): 0%
- Activity (BJ [16]): Active
- Activity (SK-ES1): 96%
- EC50 (SK-ES1; Homo sapiens, SK-ES1): 7 µM
- Activity [17]: 88%
- EC50 ([17]; Homo sapiens, TC-32): 8 µM
- Activity (HT-1080 [18]): inactive
- Activity (BJ [19]): inactive
- Activity (BJ [20]): inactive
- Activity (SK-LMS-1): 100%
- EC50 (SK-LMS-1; Homo sapiens, SK-LMS-1): 6 µM
- Activity [21]: 0.25 a.u.
- Activity [22]: 0.92 a.u.
- Activity (SW872): 0%
- IC50 (BJ [23]): 0.9 µM
- Activity [24]: 0%
- Activity [25]: 0.12 a.u.
- Activity [26]: 100%
- EC50 ([26]; Homo sapiens, MES-SA): 3 µM
- Activity (HT-1080 [27]): Active
- Activity (HOS): 100%
- EC50 (HOS; Homo sapiens, HOS): 17 µM
- Activity (BJ [28]): Active
